Laboratory results as given in paper PMC4955388 (Bioorganic & medicinal chemistry letters, 2016).
Where two headings read alike, the source gives them in different places.

Key:
[1] = Intrinsic clearance in rat hepatic microsomes and predicted hepatic clearance; format: in vitro ADME; conditions: for Rat CLHEP (predicted hepatic clearance): calculated from rat microsomal CLINT; for CLint scaled at 1 µM: rat, liver microsomes
[2] = format: in vivo, rat; conditions: 1 h; for Concentration, Plasma HPV: hepatic portal vein
Summary of the method: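 Rats received 10 mg/kg test compound orally, with vehicle or co-dosed with 1-aminobenzotriazole, a pan-irreversible cytochrome P450 inhibitor. At 1 h, concentrations were measured in systemic plasma, hepatic portal vein plasma and brain.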

[3] = po 10 mg/kg with vehicle (no ABT)

Compound: Cc1ccc(S(=O)(=O)n2ccc(NC(=O)c3ccccn3)c2)cc1 [11l]
- Rat CLHEP (predicted hepatic clearance) [1]: 68.2 mL/min/kg
- CLint scaled at 1 µM [1]: 2700 mL/min/kg

Compound: Cc1cccc(S(=O)(=O)n2ccc(NC(=O)c3ccccn3)c2)c1 [11m]
- Rat CLHEP (predicted hepatic clearance) [1]: 68.8 mL/min/kg
- CLint scaled at 1 µM [1]: 4040 mL/min/kg

Compound: O=C(Nc1ccn(S(=O)(=O)c2ccc(Cl)cc2)c1)c1ccccn1 [11o]
- Rat CLHEP (predicted hepatic clearance) [1]: 65.9 mL/min/kg
- CLint scaled at 1 µM [1]: 1130 mL/min/kg

Compound: Cc1ccc(S(=O)(=O)n2ccc(NC(=O)c3ccccn3)c2)cc1C [11r, N-(1-((3,4-Dimethylphenyl)sulfonyl)-1H-pyrrol-3-yl)picolinamide]
- CLint scaled at 1 µM [1]: 293 mL/min/kg

Compound: Cc1ccc(S(=O)(=O)n2cc(NC(=O)c3ccccn3)cn2)cc1C [11s]
- Rat CLHEP (predicted hepatic clearance) [1]: 68.7 mL/min/kg
- CLint scaled at 1 µM [1]: 3800 mL/min/kg

Compound: Cc1cc(S(=O)(=O)n2ccc(NC(=O)c3ccccn3)c2)ccc1Cl [11t]
- Rat CLHEP (predicted hepatic clearance) [1]: 68.6 mL/min/kg
- CLint scaled at 1 µM [1]: 3440 mL/min/kg
- Concentration, Brain ([2]; po 10 mg/kg co-dosed with ABT): 175.5 ng/mg or g
- Concentration, Plasma systemic ([2]; po 10 mg/kg co-dosed with ABT): 198.5 ng/mg or g
- Concentration, Plasma HPV ([2]; po 10 mg/kg co-dosed with ABT): 764.5 ng/mg or g
- Concentration, Brain [2, 3]: 8.1 ng/mg or g
- Concentration, Plasma systemic [2, 3]: 7.4 ng/mg or g
- Concentration, Plasma HPV [2, 3]: 731 ng/mg or g
